Results published in ChEMBL document CHEMBL4393719, “Tetrahydro-3-benzazepines with fluorinated side chains as NMDA and σ1 receptor antagonists: Synthesis, receptor affinity, selectivity and antiallodynic activity” (Eur J Med Chem, 2019).

Tests used:
Sus scrofa [1] = species: Sus scrofa; settings: at 1 µM
[2] = target: Sigma intracellular receptor 2 (Rattus norvegicus) (UniProt Q5U3Y7); test: Displacement of [3H]-di-o-tolylguanidine from sigma2 receptor in rat liver membranes at 10^-10 to 10^-5 mol/L incubated for 120 mins by scintillation counting method relative to control; format: cell membranes
Homo sapiens = species: Homo sapiens; test: Displacement of [3H] ifenprodil from GluN2B/GluN1a (unknown origin) expressed in mouse L(tk-) cell membranes at 10^-10 to 10^-5 mol/L incubated for 120 mins by scintillation counting method relative to control
Method in brief: (§1)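 Membranes from mouse L(tk-) cells co-transfected with dexamethasone-inducible GluN1a/GluN2B (1:5), induced 24 h with 4 μM dexamethasone plus 4 μM ketamine.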

[3] = target: Sigma non-opioid intracellular receptor 1 (Cavia porcellus) (UniProt Q60492); test: Displacement of [3H]-(+)-pentazocine from sigma1 receptor in guinea pig brain cortex membranes at 10^-10 to 10^-5 mol/L incubated for 120 mins by scintillation counting method relative to control; format: cell membranes
[4] = Displacement of [3H] ifenprodil from GluN2B/GluN1a (unknown origin) expressed in mouse L(tk-) cell membranes incubated for 120 mins by scintillation counting method; parameters: species or system Homo sapiens
Method in brief: as §1

Sus scrofa [5] = species: Sus scrofa; test: Displacement of [3H]-(+)-MK-801 from NMDA PCP binding site in pig brain cortex membrane at 10 uM incubated for 180 mins by scintillation counting method relative to control; format: cell membranes

Chain of Sigma intracellular receptor 2 (Rattus norvegicus) (Q5U3Y7 whole entry): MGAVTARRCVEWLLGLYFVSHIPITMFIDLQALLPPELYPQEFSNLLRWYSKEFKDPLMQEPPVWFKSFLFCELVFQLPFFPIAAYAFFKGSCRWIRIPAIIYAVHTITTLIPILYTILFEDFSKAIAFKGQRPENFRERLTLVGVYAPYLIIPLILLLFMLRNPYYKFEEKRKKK
Chain of Sigma non-opioid intracellular receptor 1 (Cavia porcellus) (Q60492 whole entry): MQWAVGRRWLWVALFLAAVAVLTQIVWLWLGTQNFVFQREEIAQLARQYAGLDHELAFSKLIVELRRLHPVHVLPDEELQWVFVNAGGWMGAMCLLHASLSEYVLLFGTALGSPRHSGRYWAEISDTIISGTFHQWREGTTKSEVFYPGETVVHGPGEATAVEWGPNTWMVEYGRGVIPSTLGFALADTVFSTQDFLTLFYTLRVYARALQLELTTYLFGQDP

inhibition (Sus scrofa [1]) [%] | inhibition [2] [%] | inhibition [3] [%] | inhibition (Sus scrofa [5]) [%] | Structure (SMILES) | inhibition (Homo sapiens) [%] | Ki [4] [µM]
0 | 0 | 0 |  | COc1ccc2c(c1)CCN1CC2OC1C(F)CCc1ccccc1 (stereo unspecified) | 8 | 
 |  |  | 22 | COc1ccc2c(c1)CCN(CCCCc1ccccc1)CC2O (stereo unspecified) |  | 0.706
